According to ChEMBL document CHEMBL5303300, “EUbOPEN Chemogenomics Library - Multiplex” (2023):
Several values for one entry are separate records, joined by “and”; a condition that tells them apart may be missing. Equal entries are not always repeated.

Tested on: HEK-293T
Assay: Multiplex assay against HEK293T
Type: toxicity, cell-based
Conditions: human, number of replicates 2
Procedure, shortened: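 Four dyes were applied at seeding to live cells: Hoechst33342, BioTracker Green Microtubule Cytoskeleton Dye, MitoTracker Red and Annexin V Alexa Fluor 680. Imaging after compound addition used a CQ1 microscope at 37°C and 5% CO2. CellPathfinder machine-learning gating then sorted cells into Hoechst high-intensity objects or normal cells, normal cells into healthy, pyknosed or fragmented nuclei, and pyknosed cells into mitotic or apoptotic, with tubulin, mitochondrial-mass and membrane-permeability phenotypes given as per cents of healthy-nucleus cells.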

[1] = 12 h, 1 µM, compound concentration 1 uM
[2] = 12 h, 10 µM, compound concentration 10 uM
[3] = 24 h, 1 µM, compound concentration 1 uM
[4] = 24 h, 10 µM, compound concentration 10 uM
[5] = 48 h, 1 µM, compound concentration 1 uM
[6] = 48 h, 10 µM, compound concentration 10 uM

SMILES: C[C@@H](OC[C@@]1(c2ccccc2)CC[C@]2(CCC(=O)N2)CN1)c1cc(C(F)(F)F)cc(C(F)(F)F)c1 [ROLAPITANT]
- Population Apoptotic (%) [1]: 57% and 49%
- Population Fragmented Nuclei (%) [1]: 6% and 4%
- Population Healthy Nuclei (%) [1]: 72% and 81%
- Population Hoechst High Intensity Objects (%) [1]: 7% and 8%
- Population Membrane Permeable-Phenotype (%) [1]: 5% and 3%
- Population Mitochondria Different-Phenotype (%) [1]: 25% and 28%
- Population Mitotic Cells (%) [1]: 42% and 50%
- Population Normal (%) [1]: 92% and 91%
- Population Pyknosed Nuclei (%) [1]: 21% and 14%
- Population Tubulin-Different-Phenotype (%) [1]: 66% and 80%
- Total Cell Count [1]: 453 and 616
- Population Apoptotic (%) [2]: 56% and 70%
- Population Fragmented Nuclei (%) [2]: 4%
- Population Healthy Nuclei (%) [2]: 80% and 77%
- Population Hoechst High Intensity Objects (%) [2]: 11% and 6%
- Population Membrane Permeable-Phenotype (%) [2]: 4% and 2%
- Population Mitochondria Different-Phenotype (%) [2]: 35% and 40%
- Population Mitotic Cells (%) [2]: 44% and 29%
- Population Normal (%) [2]: 88% and 93%
- Population Pyknosed Nuclei (%) [2]: 15% and 17%
- Population Tubulin-Different-Phenotype (%) [2]: 81% and 86%
- Total Cell Count [2]: 563 and 415
- Population Apoptotic (%) [3]: 63% and 53%
- Population Fragmented Nuclei (%) [3]: 8% and 6%
- Population Healthy Nuclei (%) [3]: 75% and 80%
- Population Hoechst High Intensity Objects (%) [3]: 6% and 9%
- Population Membrane Permeable-Phenotype (%) [3]: 3% and 2%
- Population Mitochondria Different-Phenotype (%) [3]: 12% and 13%
- Population Mitotic Cells (%) [3]: 36% and 46%
- Population Normal (%) [3]: 93% and 90%
- Population Pyknosed Nuclei (%) [3]: 15% and 12%
- Population Tubulin-Different-Phenotype (%) [3]: 51% and 61%
- Total Cell Count [3]: 631 and 823
- Population Apoptotic (%) [4]: 61%
- Population Fragmented Nuclei (%) [4]: 7%
- Population Healthy Nuclei (%) [4]: 81% and 77%
- Population Hoechst High Intensity Objects (%) [4]: 12% and 9%
- Population Membrane Permeable-Phenotype (%) [4]: 3%
- Population Mitochondria Different-Phenotype (%) [4]: 21% and 27%
- Population Mitotic Cells (%) [4]: 38%
- Population Normal (%) [4]: 87% and 90%
- Population Pyknosed Nuclei (%) [4]: 11% and 15%
- Population Tubulin-Different-Phenotype (%) [4]: 70% and 69%
- Total Cell Count [4]: 730 and 604
- Population Apoptotic (%) [5]: 35% and 28%
- Population Fragmented Nuclei (%) [5]: 12% and 11%
- Population Healthy Nuclei (%) [5]: 82% and 83%
- Population Hoechst High Intensity Objects (%) [5]: 8% and 11%
- Population Membrane Permeable-Phenotype (%) [5]: 5% and 3%
- Population Mitochondria Different-Phenotype (%) [5]: 1% and 2%
- Population Mitotic Cells (%) [5]: 64% and 71%
- Population Normal (%) [5]: 91% and 88%
- Population Pyknosed Nuclei (%) [5]: 4% and 5%
- Population Tubulin-Different-Phenotype (%) [5]: 23% and 39%
- Total Cell Count [5]: 1671
- Population Apoptotic (%) [6]: 50% and 48%
- Population Fragmented Nuclei (%) [6]: 11% and 8%
- Population Healthy Nuclei (%) [6]: 83% and 84%
- Population Hoechst High Intensity Objects (%) [6]: 9%
- Population Membrane Permeable-Phenotype (%) [6]: 6% and 3%
- Population Mitochondria Different-Phenotype (%) [6]: 4% and 11%
- Population Mitotic Cells (%) [6]: 49% and 51%
- Population Normal (%) [6]: 90%
- Population Pyknosed Nuclei (%) [6]: 5% and 7%
- Population Tubulin-Different-Phenotype (%) [6]: 53% and 48%
- Total Cell Count [6]: 1126 and 904

SMILES: CN(C)CCN(Cc1ccc(-c2ccc(CNCCc3ccccc3)cc2)cc1)C(=O)CCC1CCCC1.Cl.Cl
- Population Apoptotic (%) [1]: 45% and 51%
- Population Fragmented Nuclei (%) [1]: 2% and 1%
- Population Healthy Nuclei (%) [1]: 87% and 86%
- Population Hoechst High Intensity Objects (%) [1]: 6% and 3%
- Population Membrane Permeable-Phenotype (%) [1]: 2%
- Population Mitochondria Different-Phenotype (%) [1]: 34% and 33%
- Population Mitotic Cells (%) [1]: 54% and 48%
- Population Normal (%) [1]: 93% and 96%
- Population Pyknosed Nuclei (%) [1]: 9% and 11%
- Population Tubulin-Different-Phenotype (%) [1]: 86% and 78%
- Total Cell Count [1]: 835 and 591
- Population Apoptotic (%) [2]: 61% and 57%
- Population Fragmented Nuclei (%) [2]: 7% and 4%
- Population Healthy Nuclei (%) [2]: 43% and 42%
- Population Hoechst High Intensity Objects (%) [2]: 28% and 30%
- Population Membrane Permeable-Phenotype (%) [2]: 4% and 1%
- Population Mitochondria Different-Phenotype (%) [2]: 72% and 73%
- Population Mitotic Cells (%) [2]: 38% and 42%
- Population Normal (%) [2]: 71% and 69%
- Population Pyknosed Nuclei (%) [2]: 48% and 52%
- Population Tubulin-Different-Phenotype (%) [2]: 93% and 96%
- Total Cell Count [2]: 396 and 358
- Population Apoptotic (%) [3]: 36%
- Population Fragmented Nuclei (%) [3]: 4% and 6%
- Population Healthy Nuclei (%) [3]: 89% and 85%
- Population Hoechst High Intensity Objects (%) [3]: 6% and 5%
- Population Membrane Permeable-Phenotype (%) [3]: 1%
- Population Mitochondria Different-Phenotype (%) [3]: 17% and 21%
- Population Mitotic Cells (%) [3]: 63%
- Population Normal (%) [3]: 93% and 94%
- Population Pyknosed Nuclei (%) [3]: 6% and 7%
- Population Tubulin-Different-Phenotype (%) [3]: 63% and 61%
- Total Cell Count [3]: 1227 and 899
- Population Apoptotic (%) [4]: 73%
- Population Fragmented Nuclei (%) [4]: 5%
- Population Healthy Nuclei (%) [4]: 42% and 36%
- Population Hoechst High Intensity Objects (%) [4]: 31% and 39%
- Population Membrane Permeable-Phenotype (%) [4]: 3% and 1%
- Population Mitochondria Different-Phenotype (%) [4]: 80% and 84%
- Population Mitotic Cells (%) [4]: 26%
- Population Normal (%) [4]: 68% and 60%
- Population Pyknosed Nuclei (%) [4]: 51% and 57%
- Population Tubulin-Different-Phenotype (%) [4]: 89% and 95%
- Total Cell Count [4]: 357 and 312
- Population Apoptotic (%) [5]: 15% and 20%
- Population Fragmented Nuclei (%) [5]: 12% and 9%
- Population Healthy Nuclei (%) [5]: 84% and 86%
- Population Hoechst High Intensity Objects (%) [5]: 8%
- Population Membrane Permeable-Phenotype (%) [5]: 4% and 5%
- Population Mitochondria Different-Phenotype (%) [5]: 0% and 2%
- Population Mitotic Cells (%) [5]: 84% and 79%
- Population Normal (%) [5]: 91%
- Population Pyknosed Nuclei (%) [5]: 3% and 4%
- Population Tubulin-Different-Phenotype (%) [5]: 21% and 25%
- Total Cell Count [5]: 3014 and 1979
- Population Apoptotic (%) [6]: 88% and 79%
- Population Fragmented Nuclei (%) [6]: 9% and 5%
- Population Healthy Nuclei (%) [6]: 30% and 28%
- Population Hoechst High Intensity Objects (%) [6]: 33% and 40%
- Population Membrane Permeable-Phenotype (%) [6]: 1% and 0%
- Population Mitochondria Different-Phenotype (%) [6]: 82% and 91%
- Population Mitotic Cells (%) [6]: 11% and 20%
- Population Normal (%) [6]: 66% and 59%
- Population Pyknosed Nuclei (%) [6]: 60% and 65%
- Population Tubulin-Different-Phenotype (%) [6]: 84% and 93%
- Total Cell Count [6]: 318 and 281

SMILES: COCCN1CCN(CCn2ccc(Nc3ncc4c(n3)-c3c(nn(C)c3-c3ccccc3)C[C@H]4C)n2)CC1
- Population Apoptotic (%) [1]: 55% and 57%
- Population Fragmented Nuclei (%) [1]: 2% and 5%
- Population Healthy Nuclei (%) [1]: 86% and 79%
- Population Hoechst High Intensity Objects (%) [1]: 14% and 13%
- Population Membrane Permeable-Phenotype (%) [1]: 3%
- Population Mitochondria Different-Phenotype (%) [1]: 44% and 55%
- Population Mitotic Cells (%) [1]: 44% and 42%
- Population Normal (%) [1]: 85% and 86%
- Population Pyknosed Nuclei (%) [1]: 11% and 15%
- Population Tubulin-Different-Phenotype (%) [1]: 73% and 85%
- Total Cell Count [1]: 402 and 361
- Population Apoptotic (%) [2]: 66% and 76%
- Population Fragmented Nuclei (%) [2]: 5%
- Population Healthy Nuclei (%) [2]: 76% and 78%
- Population Hoechst High Intensity Objects (%) [2]: 21% and 20%
- Population Membrane Permeable-Phenotype (%) [2]: 2%
- Population Mitochondria Different-Phenotype (%) [2]: 65% and 76%
- Population Mitotic Cells (%) [2]: 33% and 23%
- Population Normal (%) [2]: 78% and 79%
- Population Pyknosed Nuclei (%) [2]: 18% and 16%
- Population Tubulin-Different-Phenotype (%) [2]: 94% and 95%
- Total Cell Count [2]: 332 and 297
- Population Apoptotic (%) [3]: 48% and 64%
- Population Fragmented Nuclei (%) [3]: 7% and 3%
- Population Healthy Nuclei (%) [3]: 86% and 90%
- Population Hoechst High Intensity Objects (%) [3]: 15% and 17%
- Population Membrane Permeable-Phenotype (%) [3]: 1% and 2%
- Population Mitochondria Different-Phenotype (%) [3]: 30% and 33%
- Population Mitotic Cells (%) [3]: 52% and 35%
- Population Normal (%) [3]: 84% and 82%
- Population Pyknosed Nuclei (%) [3]: 6%
- Population Tubulin-Different-Phenotype (%) [3]: 74% and 75%
- Total Cell Count [3]: 473 and 331
- Population Apoptotic (%) [4]: 71% and 78%
- Population Fragmented Nuclei (%) [4]: 5% and 2%
- Population Healthy Nuclei (%) [4]: 72% and 83%
- Population Hoechst High Intensity Objects (%) [4]: 25% and 24%
- Population Membrane Permeable-Phenotype (%) [4]: 1% and 2%
- Population Mitochondria Different-Phenotype (%) [4]: 71% and 75%
- Population Mitotic Cells (%) [4]: 28% and 21%
- Population Normal (%) [4]: 74% and 75%
- Population Pyknosed Nuclei (%) [4]: 22% and 14%
- Population Tubulin-Different-Phenotype (%) [4]: 90% and 92%
- Total Cell Count [4]: 250 and 217
- Population Apoptotic (%) [5]: 73% and 30%
- Population Fragmented Nuclei (%) [5]: 12% and 8%
- Population Healthy Nuclei (%) [5]: 84% and 87%
- Population Hoechst High Intensity Objects (%) [5]: 27% and 18%
- Population Membrane Permeable-Phenotype (%) [5]: 4% and 2%
- Population Mitochondria Different-Phenotype (%) [5]: 5% and 10%
- Population Mitotic Cells (%) [5]: 26% and 70%
- Population Normal (%) [5]: 72% and 81%
- Population Pyknosed Nuclei (%) [5]: 3% and 4%
- Population Tubulin-Different-Phenotype (%) [5]: 63% and 68%
- Total Cell Count [5]: 864 and 570
- Population Apoptotic (%) [6]: 66%
- Population Fragmented Nuclei (%) [6]: 7% and 6%
- Population Healthy Nuclei (%) [6]: 89% and 82%
- Population Hoechst High Intensity Objects (%) [6]: 24% and 20%
- Population Membrane Permeable-Phenotype (%) [6]: 0% and 4%
- Population Mitochondria Different-Phenotype (%) [6]: 49% and 51%
- Population Mitotic Cells (%) [6]: 33%
- Population Normal (%) [6]: 75% and 79%
- Population Pyknosed Nuclei (%) [6]: 3% and 10%
- Population Tubulin-Different-Phenotype (%) [6]: 86% and 82%
- Total Cell Count [6]: 245 and 220
